Assay outcomes deposited in PubChem BioAssay by several laboratories.
Shown are actives, neighbours in structure and some others; about 2.5% of the full set was active somewhere.
Rin1-Abl PPI inh – blocks binding of human Rin1 to Abl; P00519+Q13671; TR-FRET Rin1/Abl binding, biochemical; inhibition, % at 7.35 µM; 360,000 compounds, 0.4% hits; AID 588664; in the data active = inhibition above about 5%, passing the limit was not always enough
MBD2 DNA inh – blocks human MBD2 binding to methylated DNA. Q9UBB5. TR-FRET, MBD2 binding to methylated oligonucleotide. inhibition, % at 4.4 µM. 370,000 compounds, 0.31% hits. AID 686964; in the data active = inhibition above about 13%
UHRF1 binding – UHRF1 methyl-DNA binding inhibition; Q96T88; UHRF1 binding to methylated oligo, TR-FRET; inhibition, % at 4.4 µM; 370,000 compounds, 0.75% hits; in the data active = inhibition above about 21%;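 also: UHRF1 SRA domain binding a hemimethylated CpG hairpin DNA probe; 0% = median of test compound wells and 100% = reference inhibitor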
Target sequence (Q96T88 whole entry, looked up, the tested form may be a part): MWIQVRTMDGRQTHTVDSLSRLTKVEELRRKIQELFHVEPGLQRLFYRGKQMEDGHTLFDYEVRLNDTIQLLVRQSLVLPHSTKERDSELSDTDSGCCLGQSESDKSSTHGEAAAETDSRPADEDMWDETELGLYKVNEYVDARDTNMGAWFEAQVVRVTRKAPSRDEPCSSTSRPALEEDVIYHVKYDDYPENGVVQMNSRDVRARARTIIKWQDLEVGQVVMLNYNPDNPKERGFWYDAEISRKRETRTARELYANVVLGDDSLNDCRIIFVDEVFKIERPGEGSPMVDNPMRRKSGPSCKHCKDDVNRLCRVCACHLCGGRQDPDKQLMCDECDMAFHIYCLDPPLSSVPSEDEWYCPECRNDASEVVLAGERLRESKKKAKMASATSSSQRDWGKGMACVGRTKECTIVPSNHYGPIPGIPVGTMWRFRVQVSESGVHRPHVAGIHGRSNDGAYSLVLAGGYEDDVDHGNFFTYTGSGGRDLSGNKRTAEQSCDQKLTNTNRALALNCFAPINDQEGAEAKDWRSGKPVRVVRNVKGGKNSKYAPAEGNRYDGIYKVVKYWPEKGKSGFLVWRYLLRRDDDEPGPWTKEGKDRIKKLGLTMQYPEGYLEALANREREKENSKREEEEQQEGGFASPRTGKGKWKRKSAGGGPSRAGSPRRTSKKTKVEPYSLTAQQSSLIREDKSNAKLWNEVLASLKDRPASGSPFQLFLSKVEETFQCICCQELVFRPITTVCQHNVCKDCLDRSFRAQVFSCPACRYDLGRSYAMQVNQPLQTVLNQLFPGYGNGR
ABHD5-PLIN5 inh – blocks binding of human ABHD5 to perilipin-5; Q00G26+Q8WTS1; Split G. princeps luciferase complementation, luminescence, 4 h; inhibition, % at 4 µM; 360,000 compounds, 0.78% hits; AID 602281;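 active = inhibition above the mean inhibition across every tested compound plus 3 SD, cut at about 22% in these data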;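 also: 0% = DMSO only wells and the 100% control is not disclosed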
B2AR ag – agonists of human beta-2 adrenergic receptor inducing internalization. P07550. Am2.2-beta2AR cells, FAP receptor internalization, flow cytometry. response, % (test concentration not listed). 340,000 compounds, 0.43% hits;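 active = response above a set limit, near 3 SD of response in nonfluorescent compounds, cut at about 42% in these data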
Arr AP2 block – blocks beta-arrestin peptide binding to AP2 adaptin. inhibition, % at 10 µM. 340,000 compounds, 0.31% hits. FITC-arrestin peptide / GST-AP2 beads, flow cytometry; AP2 beta2 appendage carries R879A mutation;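 active = inhibition above a set limit, near 3 SD of compounds lacking own fluorescence, cut at about 54% in these data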;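 also: plate controls were DMSO wells for no effect and 5 µM unlabelled arrestin peptide for full effect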
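System: GST-AP2 R879A glutathione beads. Medium: PBS with 0.05% Tween 20 and 0.1% BSA. Also added: FITC-arrestin peptide, 50 nM. Incubation: 12 min plus 1 h, RT. Measured by: high-throughput flow cytometry of beads, ex 488, em 535 nm. Evaluation: percent drop in bead-associated FITC signal.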
Starred values were filed as active, the others as inactive; / = no result given; ! = not active in a repeat.

SMILES	Rin1-Abl PPI inh	MBD2 DNA inh	UHRF1 binding	ABHD5-PLIN5 inh	B2AR ag	Arr AP2 block
CCOc1ccc(NC(=O)N2CCC(C(=O)c3ccc(F)cc3)CC2)cc1	2.5	7.7	21.5*	-0.6	4.9	17.3
CCn1c2ccccc2c2cc(NC(=O)c3cc4c(C)nn(-c5ccccc5)c4s3)ccc21	/	-5.2	0.9	/	/	/
O=C(NC1CCCC1)c1ccc(COc2ccccc2)o1	/	8.1	2.7	/	/	/
CC(=O)N1/C(=C/c2ccc(N(C)C)cc2)C(=O)c2ccccc21	-3.7	-14.4	-9.7	19.3	45.3*	7.3
O=C(Nc1ccc(Cl)c(Cl)c1)C1CCN(c2nnc(-n3cccc3)s2)CC1	/	-3.0	-2.6	/	/	/
COc1ccc(N2C(=O)C3CC(C)=C(C)CC3C2=O)c(OC)c1 (centres undefined)	2.0	6.1	1.5	-0.1	9.9	6.0
COc1ccc(C(=O)/C=C/C(=O)N(CC(=O)NC2CCCCC2)CC2CCCO2)c(O)c1 (centres undefined)	-0.5	3.4	0.1	65.8*	112.2*	-0.5
O=C(Nc1ccc2c(c1)oc1ccccc12)c1cccnc1	-1.9	-2.7	-3.9	5.9	4.0	-5.3
COc1ccc(C2C(C#N)=C(N)OC3=C2C(=O)CC(C)(C)C3)cc1 (centres undefined)	-3.1	3.5	-0.3	6.3	-1.2	-19.9
CC(=O)OCC1=C(C(=O)O)N2C(=O)[C@@H](NC(=O)Cc3ccccc3)[C@H]2SC1	1.3	-5.2	-4.0	20.8	1.4	16.4
O=C(/C=C/c1ccc2c(c1)OCO2)NCCSCc1cccc(Cl)c1	-1.2	1.5	-0.9	4.4	44.2*	2.9
CN(C(=O)c1ccc(Cl)cc1)C1CCS(=O)(=O)C1 (centres undefined)	2.0	-1.9	-0.4	1.6	-0.4	-6.8
COc1ccc(CCN(Cc2cccs2)S(=O)(=O)c2ccc(C)c(C)c2)cc1OC	/	6.2	-0.7	/	/	/
CS(=O)(=O)c1ccc(Cl)c(NC(=O)CN2CCN(C(=O)c3cccs3)CC2)c1	1.8	6.6	22.6*	1.0	-7.4	-10.3
N#C/C(=C\c1ccc(O)c([N+](=O)[O-])c1)c1nc2ccccc2s1	-2.3	0.0	26.0*	6.2	4.5	4.8
CCN1CCN(CCNC(=O)c2ccc(/C=C3\Sc4ccccc4N(Cc4ccccc4F)C3=O)cc2)CC1	-5.6	-7.3	-1.8	16.8	55.4*	4.0
CCOC(=O)C1=C(Cc2ccc(Cl)cc2)C(=O)c2ccccc2C1=O	2.5	/	/	42.0*	-335.1	14.4
CN1CCN(c2ccc(NC(=O)c3ccc(Br)o3)cc2)CC1	-2.7	-0.3	3.9	1.5	-11.9	1.9
CCn1c(=O)cc(OCC(=O)N2CCCC2)c2ccccc21	9.0*	3.3	1.9	1.2	-3.7	6.3
CSc1nc(-c2ccc(Cl)cc2)nn1S(=O)(=O)c1ccccc1	2.5	7.7	21.4*	0.7	36.6	17.6
CC(C)N1CCCCC(NC(=O)COCc2ccccc2)C1=O (centres undefined)	/	5.7	-1.1	/	/	/
CCc1ccc2[nH]c(=O)c(CN(CCN(C)C)C(=O)Nc3ccccc3)cc2c1	-2.9	2.2	-2.9	4.9	5.5	1.4
CC(C)N(Cc1ccccc1)C(=O)/C=C/c1ccccc1[N+](=O)[O-]	-2.6	3.1	28.2*	-0.7	-8.8	5.1
CCCC1CCC2(CC1)CCC2OC(=O)Nc1cc(C)cc(C)c1 (centres undefined)	/	-5.8	-1.9	/	/	/
COc1ccc(C2C(C(=O)Nc3ccc(F)cc3)CCC(=O)N2c2ccc(OC)cc2)cc1 (centres undefined)	/	-0.5	0.6	/	/	/
SMILES	Rin1-Abl PPI inh	MBD2 DNA inh	UHRF1 binding	ABHD5-PLIN5 inh	B2AR ag	Arr AP2 block
COCCCNC(=O)/C(C#N)=C/c1ccc(OCC(=O)O)c(OC)c1	-1.6	7.0	34.2*	2.4	1.2	-5.0
C/C=C/C=C\C(=O)Nc1cccc(C2=NOC3(C2)C[C@H](C(N)=O)N(C(=O)CC#N)C3)c1 (some centres undefined)	-3.6	19.4*	13.4	6.5	-2.1	8.7
COc1ccc(C(=O)N/N=C/C(Br)=C/c2ccccc2)cc1	3.8	2.3	6.0	11.0	-0.1	-6.2
O=C(CCC(=O)N1CCN(C2c3ccccc3-c3ccccc32)CC1)Nc1nnc(C(F)(F)F)s1	/	-6.2	-4.4	/	/	/
Cc1ccc(S(=O)(=O)N2C[C@H]3C(=O)C[C@@H](c4ccccc4F)N(S(=O)(=O)c4ccc(C)cc4)[C@H]3C[C@H]2c2ccccc2F)cc1	4.7	5.1	1.5	19.6	/	/
COc1ccccc1CNC(=O)c1ccc(-c2ccccc2)cc1	1.9	4.5	26.2*	-5.9	-7.4	-2.1
CCc1ccc(OCC(O)CN2CCN(c3ccccn3)CC2)cc1 (centres undefined)	0.8	-1.5	-0.1	4.7	1.7	1.0
Cc1ccccc1CN1CCCCC(NC(=O)c2ccc(N(C)C)cc2)C1=O (centres undefined)	/	-2.1	-3.3	/	/	/
C=C[C@H]1CN2CC[C@H]1C[C@@H]2[C@@H](O)c1ccnc2ccc(OC)cc12	-0.3	4.0	41.6*!	-0.1	-5.2	-7.2
NS(=O)(=O)c1cccnc1Nc1c(Cl)cccc1Cl	1.4	1.3	20.9*	3.6	5.1	29.9
CCOC(=O)/C(=C\c1ccc(OC(F)F)cc1)C1=Nn2c(nnc2-c2ccc(Cl)cc2)SC1	0.5	/	/	20.2	80.4*	/
COc1ccc(S[C@]2(C(=O)N3CCCC3)CC(=O)N(c3ccccc3OC)[C@@H]2c2ccc(OC)cc2)cc1	/	-2.3	0.5	/	/	/
O=C(c1ccc(Cl)cc1)C1CCN(c2ncnc3sccc23)CC1	/	3.3	-2.1	/	/	/
CC12CCC(=O)N1C(C(=O)Nc1ccc(Cl)c(Cl)c1)CS2 (centres undefined)	-0.3	-1.6	0.5	-2.0	-2.4	-4.3
CCCC(=O)c1ccc(OCc2cn(CC(=O)c3ccc(O)cc3)nn2)cc1	-3.0	4.8	23.1*	-8.2	-5.3	5.3
O=C(NCc1ccco1)c1ccc(-c2ccc3nccn3c2)cc1	-7.8	-5.4	-2.9	22.2*	/	/
CCN(c1ccccc1)S(=O)(=O)c1cc(C(=O)OCC(=O)c2c(N)n(C)c(=O)n(C)c2=O)ccc1C	0.7	12.0	32.1*	0.6	7.8	7.2
O=C1CC(c2ccco2)CC(O)=C1C=Nc1cc(Cl)ccc1O (centres undefined)	-3.9	3.7	21.1*	4.7	-0.9	7.1
COc1ccc(NC(=O)CN(c2ccc(C)cc2)S(C)(=O)=O)c(OC)c1	1.0	0.0	39.8*	5.5	-0.7	16.7
O=C(NC(Cc1ccccc1)C(=O)O)/C(=C\c1ccc(Cl)cc1)NC(=O)c1ccccc1 (centres undefined)	2.4	-2.5	28.0*	-6.4	-3.9	12.9
Cc1cccc(NC(=O)c2ccc(S(=O)(=O)NCc3ccco3)cc2)n1	1.7	3.1	30.3*	-1.3	0.1	17.5
COc1cc2c(cc1OC)CN(C(=O)CCOc1ccccc1)CC2	-1.4	2.9	-0.9	-0.4	-9.2	-9.4
